Experimental data from ChEMBL document CHEMBL4689842, “EUbOPEN Chemogenomics Library wave 1” (2021).

Tested on: Fibroblast
Assay: Multiplex assay against human fibroblast
Assay type: toxicity, cell-based
How it was run: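 Tubulin, mitochondrial-mass and membrane-permeability phenotypes are per cents of healthy-nucleus cells. Cells were gated by CellPathfinder machine learning into Hoechst high-intensity objects or normal cells, normal cells into healthy, pyknosed or fragmented nuclei, and pyknosed cells into mitotic or apoptotic. Before that, live cells stained at seeding with Hoechst33342, BioTracker Green Microtubule Cytoskeleton Dye, MitoTracker Red and Annexin V Alexa Fluor 680 were imaged on a CQ1 microscope at 37°C and 5% CO2 after compound addition.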

[1] = 12 h, 1 µM, compound concentration 1 uM, replicate 1
[2] = 12 h, 1 µM, compound concentration 1 uM, replicate 2
[3] = 12 h, 10 µM, compound concentration 10 uM, replicate 1
[4] = 12 h, 10 µM, compound concentration 10 uM, replicate 2
[5] = 24 h, 1 µM, compound concentration 1 uM, replicate 1
[6] = 24 h, 1 µM, compound concentration 1 uM, replicate 2
[7] = 24 h, 10 µM, compound concentration 10 uM, replicate 1
[8] = 24 h, 10 µM, compound concentration 10 uM, replicate 2
[9] = 48 h, 1 µM, compound concentration 1 uM, replicate 1
[10] = 48 h, 1 µM, compound concentration 1 uM, replicate 2
[11] = 48 h, 10 µM, compound concentration 10 uM, replicate 1
[12] = 48 h, 10 µM, compound concentration 10 uM, replicate 2

## CC(Cc1ccc(O)c(O)c1)C(C)Cc1ccc(O)c(O)c1 (stereo not drawn) [NORDIHYDROGUAIARETIC ACID]
[1]
  Population Apoptotic (%): 66%
  Population Fragmented Nuclei (%): 19%
  Population Healthy Nuclei (%): 50%
  Population Hoechst High Intensity Objects (%): 5%
  Population Membrane Permeable-Phenotype (%): 19%
  Population Mitochondria Different-Phenotype (%): 4%
  Population Mitotic Cells (%): 33%
  Population Normal (%): 94%
  Population Pyknosed Nuclei (%): 29%
  Population Tubulin-Different-Phenotype (%): 19%
  Total Cell Count: 170
[2]
  Population Apoptotic (%): 0%
  Population Fragmented Nuclei (%): 3%
  Population Healthy Nuclei (%): 93%
  Population Hoechst High Intensity Objects (%): 15%
  Population Membrane Permeable-Phenotype (%): 0%
  Population Mitochondria Different-Phenotype (%): 1%
  Population Mitotic Cells (%): 100%
  Population Normal (%): 84%
  Population Pyknosed Nuclei (%): 3%
  Population Tubulin-Different-Phenotype (%): 25%
[3]
  Population Apoptotic (%): 87%
  Population Fragmented Nuclei (%): 19%
  Population Healthy Nuclei (%): 46%
  Population Hoechst High Intensity Objects (%): 14%
  Population Membrane Permeable-Phenotype (%): 18%
  Population Mitochondria Different-Phenotype (%): 6%
  Population Mitotic Cells (%): 12%
  Population Normal (%): 85%
  Population Pyknosed Nuclei (%): 33%
  Population Tubulin-Different-Phenotype (%): 13%
[4]
  Population Apoptotic (%): 0%
  Population Fragmented Nuclei (%): 2%
  Population Healthy Nuclei (%): 91%
  Population Hoechst High Intensity Objects (%): 6%
  Population Membrane Permeable-Phenotype (%): 2%
  Population Mitochondria Different-Phenotype (%): 10%
  Population Mitotic Cells (%): 100%
  Population Normal (%): 93%
  Population Pyknosed Nuclei (%): 5%
  Population Tubulin-Different-Phenotype (%): 38%
  Total Cell Count: 70
[5]
  Population Apoptotic (%): 50%
  Population Fragmented Nuclei (%): 20%
  Population Healthy Nuclei (%): 63%
  Population Hoechst High Intensity Objects (%): 6%
  Population Membrane Permeable-Phenotype (%): 22%
  Population Mitochondria Different-Phenotype (%): 3%
  Population Mitotic Cells (%): 50%
  Population Normal (%): 93%
  Population Pyknosed Nuclei (%): 16%
  Population Tubulin-Different-Phenotype (%): 25%
  Total Cell Count: 165
[6]
  Population Apoptotic (%): 0%
  Population Fragmented Nuclei (%): 2%
  Population Healthy Nuclei (%): 94%
  Population Hoechst High Intensity Objects (%): 7%
  Population Membrane Permeable-Phenotype (%): 0%
  Population Mitochondria Different-Phenotype (%): 8%
  Population Mitotic Cells (%): 100%
  Population Normal (%): 92%
  Population Pyknosed Nuclei (%): 2%
  Population Tubulin-Different-Phenotype (%): 23%
[7]
  Population Apoptotic (%): 87%
  Population Fragmented Nuclei (%): 18%
  Population Healthy Nuclei (%): 62%
  Population Hoechst High Intensity Objects (%): 17%
  Population Membrane Permeable-Phenotype (%): 7%
  Population Mitochondria Different-Phenotype (%): 5%
  Population Mitotic Cells (%): 12%
  Population Normal (%): 82%
  Population Pyknosed Nuclei (%): 19%
  Population Tubulin-Different-Phenotype (%): 7%
[8]
  Population Apoptotic (%): 16%
  Population Fragmented Nuclei (%): 2%
  Population Healthy Nuclei (%): 90%
  Population Hoechst High Intensity Objects (%): 5%
  Population Membrane Permeable-Phenotype (%): 1%
  Population Mitochondria Different-Phenotype (%): 9%
  Population Mitotic Cells (%): 83%
  Population Normal (%): 94%
  Population Pyknosed Nuclei (%): 7%
  Population Tubulin-Different-Phenotype (%): 61%
[9]
  Population Apoptotic (%): 60%
  Population Fragmented Nuclei (%): 20%
  Population Healthy Nuclei (%): 75%
  Population Hoechst High Intensity Objects (%): 8%
  Population Membrane Permeable-Phenotype (%): 25%
  Population Mitochondria Different-Phenotype (%): 0%
  Population Mitotic Cells (%): 40%
  Population Normal (%): 91%
  Population Pyknosed Nuclei (%): 3%
  Population Tubulin-Different-Phenotype (%): 16%
  Total Cell Count: 162
[10]
  Population Apoptotic (%): 66%
  Population Fragmented Nuclei (%): 25%
  Population Healthy Nuclei (%): 70%
  Population Hoechst High Intensity Objects (%): 20%
  Population Membrane Permeable-Phenotype (%): 17%
  Population Mitotic Cells (%): 33%
  Population Normal (%): 80%
  Population Pyknosed Nuclei (%): 4%
  Population Tubulin-Different-Phenotype (%): 21%
  Total Cell Count: 90
[11]
  Population Apoptotic (%): 92%
  Population Fragmented Nuclei (%): 33%
  Population Healthy Nuclei (%): 52%
  Population Hoechst High Intensity Objects (%): 15%
  Population Membrane Permeable-Phenotype (%): 6%
  Population Mitotic Cells (%): 7%
  Population Normal (%): 84%
  Population Pyknosed Nuclei (%): 14%
  Population Tubulin-Different-Phenotype (%): 0%
[12]
  Population Apoptotic (%): 100%
  Population Fragmented Nuclei (%): 20%
  Population Healthy Nuclei (%): 77%
  Population Hoechst High Intensity Objects (%): 11%
  Population Membrane Permeable-Phenotype (%): 9%
  Population Mitochondria Different-Phenotype (%): 0%
  Population Mitotic Cells (%): 0%
  Population Normal (%): 88%
  Population Pyknosed Nuclei (%): 1%
  Population Tubulin-Different-Phenotype (%): 2%
